# Data as given in article PMC5776680 (Biochemistry, 2017).
# Experiments:
# Type in all cases: biochemical
# [1] = target: T1, PRMT8 (Homo sapiens, UniProt Q9NR22); assay: PRMT8 single-point radioactive methylation assay; details: compared with the unmodified peptide
# [2] = target: human recombinant PRMT1 (Homo sapiens, UniProt Q99873); assay: PRMT1 single-point radioactive methylation assay; details: compared with the unmodified peptide
# [3] = target: T2, truncated PRMT3 (residues 211–531) (Homo sapiens, UniProt O60678); assay: PRMT3 steady-state kinetics, radioactive filter-binding methylation assay
# T2 sequence (O60678 211-531): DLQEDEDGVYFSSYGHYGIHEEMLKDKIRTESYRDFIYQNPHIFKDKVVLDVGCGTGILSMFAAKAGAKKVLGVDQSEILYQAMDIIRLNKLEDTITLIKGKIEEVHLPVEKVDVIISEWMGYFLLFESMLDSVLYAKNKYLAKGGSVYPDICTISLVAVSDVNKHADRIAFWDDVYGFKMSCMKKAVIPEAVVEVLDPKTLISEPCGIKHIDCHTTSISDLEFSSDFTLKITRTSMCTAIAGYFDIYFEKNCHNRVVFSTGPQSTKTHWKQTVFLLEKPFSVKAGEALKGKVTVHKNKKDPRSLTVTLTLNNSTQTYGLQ
# Procedure, shortened: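 E. coli-expressed His-tagged PRMT3 (residues 211–531) was used. Reactions in 50 mM HEPES pH 8, 10 mM NaCl, 0.5 mM EDTA, 0.5 mM DTT contained 0.25–8 μM N-acetylated H4(1–20) peptide (unmodified, K5me or K5ac). Products were P81 filter-bound, washed with NaHCO3 pH 9 and scintillation-counted. Rates (product/[E] per min) were fitted to the Hill or Michaelis-Menten equation, at least duplicate.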
# [4] = target: T1, PRMT8; assay: PRMT8 steady-state kinetics, radioactive filter-binding methylation assay; details: 0.05 μM PRMT8, 15 μM [14C]-SAM, 35 min, 30 °C; data not shown
# Procedure, shortened: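 Recombinant His-tagged PRMT8 was expressed in E. coli BL21(DE3) and Ni-NTA purified. Reactions were run in 50 mM HEPES pH 8, 10 mM NaCl, 0.5 mM EDTA, 0.5 mM DTT with 0.25–16 μM N-acetylated H4(1–20) peptide (unmodified, K5me or K5ac), initiated with enzyme. They were isopropanol-quenched, P81 filter-bound, washed with NaHCO3 pH 9 and scintillation-counted against [14C]-SAM reference. Rates were Hill-fitted, at least duplicate.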
# [5] = target: T2, truncated PRMT3 (residues 211–531); assay: PRMT3 single-point radioactive methylation assay; details: 0.05 μM PRMT3, 5 μM [14C]-SAM, 10 μM peptide, 30 °C, 35 min
# T1 sequence (Q9NR22 whole entry): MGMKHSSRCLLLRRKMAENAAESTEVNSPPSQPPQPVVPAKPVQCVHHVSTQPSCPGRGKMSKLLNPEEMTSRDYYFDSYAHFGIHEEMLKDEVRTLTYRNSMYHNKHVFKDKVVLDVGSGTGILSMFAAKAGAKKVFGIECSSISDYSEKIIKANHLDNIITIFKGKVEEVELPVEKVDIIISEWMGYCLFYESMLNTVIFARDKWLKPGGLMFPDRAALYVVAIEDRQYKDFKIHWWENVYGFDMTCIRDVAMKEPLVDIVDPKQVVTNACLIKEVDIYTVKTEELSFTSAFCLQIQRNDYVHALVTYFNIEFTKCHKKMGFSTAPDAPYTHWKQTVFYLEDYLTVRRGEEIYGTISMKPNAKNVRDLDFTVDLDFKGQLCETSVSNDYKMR
# Chain of human recombinant PRMT1 (Q99873 whole entry, the tested form may be a part): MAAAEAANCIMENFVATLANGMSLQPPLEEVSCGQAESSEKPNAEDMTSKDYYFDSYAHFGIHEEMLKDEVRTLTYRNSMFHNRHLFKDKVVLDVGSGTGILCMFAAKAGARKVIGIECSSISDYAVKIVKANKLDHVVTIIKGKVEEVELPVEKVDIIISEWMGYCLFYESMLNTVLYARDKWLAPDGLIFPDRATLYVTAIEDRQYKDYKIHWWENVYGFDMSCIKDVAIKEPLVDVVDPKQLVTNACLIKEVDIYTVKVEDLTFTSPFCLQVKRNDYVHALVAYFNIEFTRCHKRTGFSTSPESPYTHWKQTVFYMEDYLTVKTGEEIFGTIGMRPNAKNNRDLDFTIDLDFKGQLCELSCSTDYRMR
substance,measurement,setting,value
"Ac-H4(1-21): N-terminally acetylated histone H4 peptide, residues 1-21",effect of the modification on arginine methylation by PRMT8,[1],did not strongly affect arginine methylation
same,effect of the modification on arginine methylation by PRMT1,[2],did not strongly affect arginine methylation
Ac-SGRGKacGGKGLGKGGAKRHRK [Ac-H4(1-20)K5ac],increase of K0.5 in comparison to Ac-H4(1-20),"[3]; PRMT3, Hill fit",2 fold
Ac-SGRGKmeGGKGLGKGGAKRHRK [Ac-H4(1-20)K5me],peptide concentration above which substrate inhibition appeared,"[3]; 0.05 μM PRMT3, 15 μM [14C]-SAM, 35 min, 30 °C, data not shown",above 8 μM
same,increase of kcat in comparison to Ac-H4(1-20),"[3]; PRMT3, Hill fit",3 fold
same,catalytic efficiency higher than Ac-H4(1-20),"[3]; PRMT3, kcat/K0.5",~4 fold
same,peptide concentration above which substrate inhibition appeared,[4],above 4 μM
same,increase in arginine methylation in comparison to Ac-H4(1-20),[5],over 5 fold
